Source: ChEMBL document CHEMBL4118248, “Small Molecule Proprotein Convertase Subtilisin/Kexin Type 9 (PCSK9) Inhibitors: Hit to Lead Optimization of Systemic Agents” (J Med Chem, 2018)
The source made the active and inactive calls. The calls are words filed in the database; no cut-off is given here.

Tests used:
[1] = Total plasma concentration in Crl:CD(SD) rat at 50 mg/kg/day, po daily via gavage for 14 days measured on day 14 post last dose up to 24 hrs; assay type: ADME, organism-based; conditions: in vivo
[2] = molecular target: 80S Ribosome; assay: Binding affinity of [3H]PF-06446846 to human 80S ribosome
[3] = molecular target: 80S Ribosome; assay: Binding affinity to 80S ribosome in human HuH7 cells harboring pCMV-truncated human PCSK9 (1 to 152 residues)-proLuc assessed as inhibition of PCSK9 mRNA translation after overnight incubation by luciferase reporter gene assay; assay type: cell-based; conditions: huh-7
Procedure, shortened: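 Huh7 cells stably carry human PCSK9 prodomain (aa 1-152) fused to firefly luciferase (aa 2-550) in pcDNA3.1, kept under 900 µg/mL Geneticin. Plated 10,000/well in phenol red-free DMEM/10% FBS and left 4 h, then compound added (top final 20 µM, 0.5% DMSO). Incubated overnight at 37 °C, luminescence read with SteadyGlo.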

[4] = Cytotoxicity against human CD34-positive hematopoietic progenitor cells assessed as reduction in cell viability after 72 hrs by CellTiter-Glo assay; assay type: cell-based
[5] = molecular target: CYP3A4 (Homo sapiens, UniProt P08684); assay: Inhibition of CYP3A4 (unknown origin) at 3 uM relative to control; assay type: ADME
Sequence of CYP3A4 (P08684 whole entry): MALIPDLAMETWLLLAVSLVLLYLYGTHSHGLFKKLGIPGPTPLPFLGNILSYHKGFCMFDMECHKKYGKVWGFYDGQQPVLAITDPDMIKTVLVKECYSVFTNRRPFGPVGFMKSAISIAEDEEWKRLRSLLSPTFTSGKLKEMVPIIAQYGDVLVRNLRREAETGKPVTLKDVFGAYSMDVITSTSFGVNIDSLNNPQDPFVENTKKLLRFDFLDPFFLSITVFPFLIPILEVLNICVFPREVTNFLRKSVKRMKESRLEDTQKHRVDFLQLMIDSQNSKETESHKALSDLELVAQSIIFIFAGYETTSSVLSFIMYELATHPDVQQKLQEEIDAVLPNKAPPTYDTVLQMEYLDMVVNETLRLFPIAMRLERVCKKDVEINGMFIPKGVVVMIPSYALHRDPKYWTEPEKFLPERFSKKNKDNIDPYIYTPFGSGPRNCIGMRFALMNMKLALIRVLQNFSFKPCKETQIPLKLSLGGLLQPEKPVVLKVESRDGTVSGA
Procedure, shortened: (§1)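 Inhibition of CYP1A2, 2D6, 2C9 and 3A4 reported as IC50, or as percent inhibition at 3 µM.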

[6] = Intrinsic clearance in rat liver microsomes; assay type: ADME, microsome; conditions: read-out: CLH
[7] = molecular target: CYP2D6 (Homo sapiens, UniProt P10635); assay: Inhibition of CYP2D6 (unknown origin) at 3 uM relative to control; assay type: ADME; procedure, shortened: as §1
Sequence of CYP2D6 (P10635 whole entry): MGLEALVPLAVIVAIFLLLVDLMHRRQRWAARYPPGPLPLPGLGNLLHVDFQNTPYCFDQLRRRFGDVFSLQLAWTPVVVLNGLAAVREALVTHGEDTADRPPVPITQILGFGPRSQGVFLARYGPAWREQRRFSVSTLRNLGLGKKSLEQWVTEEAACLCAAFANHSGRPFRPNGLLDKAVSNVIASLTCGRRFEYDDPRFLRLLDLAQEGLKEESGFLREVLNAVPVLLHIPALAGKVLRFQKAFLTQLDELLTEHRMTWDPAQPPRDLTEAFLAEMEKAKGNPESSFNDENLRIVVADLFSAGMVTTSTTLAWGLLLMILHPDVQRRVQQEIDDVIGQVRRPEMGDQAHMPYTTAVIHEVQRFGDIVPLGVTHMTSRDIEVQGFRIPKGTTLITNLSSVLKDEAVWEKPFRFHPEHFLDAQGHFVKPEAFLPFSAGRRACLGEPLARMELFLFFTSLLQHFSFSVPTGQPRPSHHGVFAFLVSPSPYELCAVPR

[8] = Apparent permeability in RRCK cells; assay type: ADME, cell-based, Canis lupus familiaris, MDCKII-LE; conditions: dog, MDCK
Procedure, shortened: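 Passive permeability measured in RRCK cells, a modified Madin-Darby canine kidney line; Papp reported in 10^-6 cm/s.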

[9] = tested on: Mus musculus; assay: Inhibition of PCSK9 secretion in plasma of humanized PCSK9 C57BL6J mouse assessed as free plasma concentration required to show effect at 30 to 100 mg/kg, po via gavage measured up to 24 hrs by ELISA; assay type: functional
Procedure, shortened: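 Humanized PCSK9 mice given a single oral dose of 30 or 100 mg/kg, with vehicle group. Plasma PCSK9 followed over 0-24 h and normalized to t = 0. Free effective concentration derived from the whole time course with an indirect-effect PK/PD model.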

[10] = molecular target: 80S Ribosome; assay: Binding affinity to 80S ribosome in human HuH7 cells assessed as inhibition of PCSK9 mRNA translation after overnight incubation by ELISA; assay type: cell-based; conditions: huh-7
Procedure, shortened: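 Huh7 cells kept in high-glucose DMEM, 10% BSA-free FBS, 2 mM L-glutamine, pen/strep at 37 °C, 5% CO2. Plated 7,500/well with compound or vehicle and incubated overnight (16-20 h). Secreted PCSK9 in the medium read by AlphaLISA: two antibodies to different mature-PCSK9 epitopes, biotinylated antibody 3 nM final, acceptor beads 10 µg/mL, 0.5 h rt; streptavidin donor beads 40 µg/mL, 1 h rt.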

[11] = tested on: Rattus norvegicus; assay: Toxicity in Crl:CD(SD) rat at 50 mg/kg/day, po daily via gavage for 14 days; assay type: organism-based; conditions: in vivo, 336 h
[12] = tested on: Ribosome; assay: Binding affinity to 80S ribosome in rat IEC-6 cells assessed as induction of changes in Ndc80 nascent chain expression at 4 uM by ribosome profiling method; assay type: cell-based
Procedure, shortened: (§2)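 Rat IEC-6 cells exposed 1 h to 4 µM compound or vehicle, followed by ribosome profiling. Cumulative read fractions along annotated protein regions compared with vehicle. RPKM taken from reads 3' of the Dmax position when the Dmax Z-score is >2.0, otherwise 3' of codon 50.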

[13] = tested on: IEC-6; assay: Cytotoxicity against rat IEC-6 cells assessed as reduction in cell viability after 3 days by CellTiter-Glo assay; assay type: cell-based; conditions: IEC-6, 72 h
Procedure, shortened: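 Rat intestinal epithelial IEC-6 cells; viability read by CellTiter-Glo ATP luminescence.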

[14] = tested on: Bone marrow cell; assay: Cytotoxicity against rat bone marrow cells assessed as reduction in cell viability after 72 hrs by CellTiter-Glo assay; assay type: cell-based
[15] = Permeability from apical to basolateral side in MDCK cells harboring MDR1; assay type: ADME, cell-based, Canis lupus familiaris; conditions: dog, read-out: permeability
Procedure, shortened: (§3)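 Bidirectional permeability across MDR1-transfected MDCK monolayers, apical-to-basolateral and basolateral-to-apical; Papp reported in 10^-6 cm/s.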

[16] = Permeability from basolateral to apical side in MDCK cells harboring MDR1; assay type: ADME, cell-based, Canis lupus familiaris; conditions: dog, read-out: permeability; procedure, shortened: as §3
[17] = tested on: Rattus norvegicus; assay: Toxicity in Crl:CD(SD) rat at 50 mg/kg/day, po daily via gavage for 14 days measured on day 15 post last dose; assay type: organism-based; conditions: in vivo, 336 h
Procedure, shortened: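 Male rats, 5 per group, given vehicle or test compound at 50 mg/kg by daily oral gavage for 14 days. Mortality, clinical signs and hematology were monitored throughout. Toxicokinetics were sampled at 1, 3, 6 and 24 h post-dose on day 14. Necropsy was on day 15, with microscopic evaluation of bone marrow, ileum, duodenum, jejunum and liver.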

[18] = tested on: Rattus norvegicus; assay: Toxicity in Crl:CD(SD) rat assessed as mortality at 500 mg/kg/day, po daily via gavage for 14 days; assay type: organism-based; conditions: in vivo, 336 h
Procedure, shortened: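 Rats dosed orally at 50, 150 and 500 mg/kg/day for 14 days; crypt epithelium of duodenum/jejunum examined histologically and mortality recorded.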

[19] = molecular target: T1, Voltage-gated inwardly rectifying potassium channel KCNH2 (Homo sapiens, UniProt Q12809); assay: Inhibition of dofetilide binding to human ERG by fluorescence polarization assay
T1 sequence (Q12809 whole entry): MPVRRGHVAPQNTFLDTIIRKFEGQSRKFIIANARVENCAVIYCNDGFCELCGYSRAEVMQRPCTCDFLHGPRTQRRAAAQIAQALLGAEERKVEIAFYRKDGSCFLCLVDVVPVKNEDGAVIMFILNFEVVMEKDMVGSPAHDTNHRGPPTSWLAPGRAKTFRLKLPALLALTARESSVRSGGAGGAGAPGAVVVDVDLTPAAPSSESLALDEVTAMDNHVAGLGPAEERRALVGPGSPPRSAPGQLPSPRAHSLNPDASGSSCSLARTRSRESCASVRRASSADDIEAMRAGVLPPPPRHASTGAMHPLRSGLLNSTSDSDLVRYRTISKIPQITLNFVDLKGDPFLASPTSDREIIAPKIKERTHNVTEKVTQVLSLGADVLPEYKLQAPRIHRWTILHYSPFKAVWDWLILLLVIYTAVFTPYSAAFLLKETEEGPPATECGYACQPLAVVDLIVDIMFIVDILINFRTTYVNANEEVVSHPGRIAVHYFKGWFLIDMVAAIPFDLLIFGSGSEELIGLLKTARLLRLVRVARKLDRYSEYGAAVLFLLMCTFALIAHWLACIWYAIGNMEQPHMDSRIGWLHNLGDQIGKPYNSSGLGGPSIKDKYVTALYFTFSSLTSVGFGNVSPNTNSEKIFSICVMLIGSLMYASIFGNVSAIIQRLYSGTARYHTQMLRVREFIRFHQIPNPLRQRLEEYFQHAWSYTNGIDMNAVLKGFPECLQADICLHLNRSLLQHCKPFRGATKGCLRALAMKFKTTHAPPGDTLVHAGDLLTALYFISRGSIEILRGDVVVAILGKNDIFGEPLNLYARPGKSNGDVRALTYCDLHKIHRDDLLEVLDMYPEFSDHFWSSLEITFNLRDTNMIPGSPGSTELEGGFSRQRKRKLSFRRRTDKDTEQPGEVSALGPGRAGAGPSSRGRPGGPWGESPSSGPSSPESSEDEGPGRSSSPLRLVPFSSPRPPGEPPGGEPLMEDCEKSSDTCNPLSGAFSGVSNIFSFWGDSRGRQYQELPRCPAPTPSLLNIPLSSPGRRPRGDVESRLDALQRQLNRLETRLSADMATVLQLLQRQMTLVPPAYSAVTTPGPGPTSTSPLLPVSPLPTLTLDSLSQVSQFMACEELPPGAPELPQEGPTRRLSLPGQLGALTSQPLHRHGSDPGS

[20] = tested on: Ribosome; assay: Binding affinity to 80S ribosome in rat IEC-6 cells assessed as induction of changes in Cox15 nascent chain expression at 4 uM by ribosome profiling method; assay type: cell-based; procedure, shortened: as §2
[21] = molecular target: T2, CYP1A2 (Homo sapiens, UniProt P05177); assay: Inhibition of CYP1A2 (unknown origin) at 3 uM relative to control; assay type: ADME; procedure, shortened: as §1
T2 sequence (P05177 whole entry): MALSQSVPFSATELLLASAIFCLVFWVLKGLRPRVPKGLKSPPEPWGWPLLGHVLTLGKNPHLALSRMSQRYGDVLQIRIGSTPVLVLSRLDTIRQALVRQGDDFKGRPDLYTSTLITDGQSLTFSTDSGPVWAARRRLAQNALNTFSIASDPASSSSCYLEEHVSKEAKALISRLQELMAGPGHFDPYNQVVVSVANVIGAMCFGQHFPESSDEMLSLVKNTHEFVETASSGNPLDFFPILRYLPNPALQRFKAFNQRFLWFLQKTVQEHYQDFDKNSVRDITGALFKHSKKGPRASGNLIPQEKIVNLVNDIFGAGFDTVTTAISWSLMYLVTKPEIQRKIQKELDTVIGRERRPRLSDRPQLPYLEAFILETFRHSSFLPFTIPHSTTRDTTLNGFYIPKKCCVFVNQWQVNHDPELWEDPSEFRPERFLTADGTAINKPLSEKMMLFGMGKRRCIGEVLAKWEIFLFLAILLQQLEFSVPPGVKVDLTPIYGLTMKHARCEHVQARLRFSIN

[22] = Total Cmax in Crl:CD(SD) rat at 50 mg/kg/day, po daily via gavage for 14 days measured on day 14 post last dose up to 24 hrs; assay type: ADME, organism-based; parameters: dose 50 mg/kg/day, route oral; conditions: in vivo
[23] = molecular target: T1, Voltage-gated inwardly rectifying potassium channel KCNH2; assay: Inhibition of human ERG by patch clamp method
[24] = Selectivity index, ratio of IC50 for cytotoxicity against rat bone marrow cells to IC50 for 80S ribosome in human HuH7 cells harboring pCMV-truncated human PCSK9 (1 to 152 residues)-proLuc; assay type: toxicity, cell-based; conditions: read-out: Ratio IC50
[25] = Intrinsic clearance in human liver microsomes; assay type: ADME, microsome; conditions: read-out: CLH
[26] = tested on: Rattus norvegicus; assay: Toxicity in Crl:CD(SD) rat assessed as single cell necrosis in crypt cells in ileum at 50 mg/kg/day, po daily via gavage for 14 days measured on day 15 post last dose; assay type: organism-based; conditions: in vivo, 336 h
[27] = Fraction unbound in rat plasma; assay type: ADME, cell-free
Procedure, shortened: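 Unbound fraction measured in rat plasma.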

[28] = molecular target: CYP2C9 (Homo sapiens, UniProt P11712); assay: Inhibition of CYP2C9 (unknown origin) at 3 uM relative to control; assay type: ADME; procedure, shortened: as §1
Sequence of CYP2C9 (P11712 whole entry): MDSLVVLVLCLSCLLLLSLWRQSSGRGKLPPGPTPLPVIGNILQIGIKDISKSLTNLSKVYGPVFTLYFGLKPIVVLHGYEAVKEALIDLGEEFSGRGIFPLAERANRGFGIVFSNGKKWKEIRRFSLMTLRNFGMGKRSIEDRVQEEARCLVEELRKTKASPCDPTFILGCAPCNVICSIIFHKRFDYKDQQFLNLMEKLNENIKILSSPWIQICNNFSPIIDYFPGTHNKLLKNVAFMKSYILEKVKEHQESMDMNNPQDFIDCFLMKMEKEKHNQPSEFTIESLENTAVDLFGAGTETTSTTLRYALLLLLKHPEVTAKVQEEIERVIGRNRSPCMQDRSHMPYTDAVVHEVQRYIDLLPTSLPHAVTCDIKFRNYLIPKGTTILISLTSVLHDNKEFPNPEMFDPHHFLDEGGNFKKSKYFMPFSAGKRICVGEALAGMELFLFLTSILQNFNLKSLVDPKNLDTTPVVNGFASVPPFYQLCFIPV

[29] = tested on: Rattus norvegicus; assay: Toxicity in Crl:CD(SD) rat assessed as mortality at >= 150 mg/kg/day, po daily via gavage for 14 days measured on day 15 post last dose; assay type: organism-based; conditions: in vivo, 336 h
[30] = Lipophilicity, log D of the compound by shake flask method; assay type: physicochemical; conditions: octanol/water
Procedure, shortened: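 LogD measured by the shake-flask method.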

[31] = tested on: Rattus norvegicus; assay: Toxicity in Crl:CD(SD) rat assessed as discolored/mottled liver at 50 mg/kg/day, po daily via gavage for 14 days measured on day 15 post last dose; assay type: organism-based; conditions: in vivo, 336 h
Procedure, shortened: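 Male rats, 5 per group, given vehicle or compound at 50 mg/kg/day by oral gavage for 14 days. Mortality, clinical signs and hematology monitored throughout. Necropsy on day 15 with microscopy of bone marrow, ileum, duodenum, jejunum and liver. Toxicokinetics at 1, 3, 6 and 24 h post-dose on day 14.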

## Cc1cnc2c(c1)nnn2-c1ccc(C(=O)N(c2ncccc2Cl)[C@@H]2CCCNC2)nc1
[1]
  concentration: 15.9 µM
[2]
  Ki: 63 µM
[3]
  IC50: 0.85 µM
[4]
  IC50: > 20 µM
[5]
  inhibition at 3 µM: < 13%
[6]
  microsomal CLint: 15.1 µL/min/mg
[7]
  inhibition at 3 µM: < 13%
[8]
  Papp: 6.2 ×10⁻⁶ cm/s
[9]
  Cp(f): 175 nM
[10]
  IC50: 1.37 µM
[11]
  NOAEL: 4.231 µM
[12]
  Activity: Active
[13]
  IC50: > 20 µM
[14]
  IC50: 20 to 65 µM
[15]
  Papp A→B: 1.3 ×10⁻⁶ cm/s
[16]
  Papp B→A: 19.9 ×10⁻⁶ cm/s
[17]
  Activity: Non-Toxic
[18]
  Activity: Toxic
[19]
  Ki: 5.9 µM
[20]
  Activity: Active
[21]
  inhibition at 3 µM: < 13%
[22]
  Cmax: 9660 ng/mL
[23]
  IC50: 3.6 µM
[24]
  selectivity ratio: > 30
[25]
  microsomal CLint: 9.3 µL/min/mg
[26]
  Activity: Non-Toxic
[27]
  fraction unbound: 0.24
[28]
  inhibition at 3 µM: < 13%
[29]
  Activity: Toxic
[30]
  logD: 0.7
[31]
  Activity: Toxic
